Source: PubChem
NPR1 activator: GC-A (human) enzyme activation | HEK293 GC-A cells, cGMP TR-FRET, EC30 ANP; 0% at EC30 ANP, 100% saturating ANP | activation, % at 10 µM | P16066 | 370,000 compounds, 0.14% hits; in the data active = activation above about 40%
GC-B act: GC-B (human) receptor activation; 370,000 compounds, 0.11% hits; activation, % at 10 µM; P20594; HEK293-GC-B cells, CNP EC30, cGMP TR-FRET; 0% at EC30 CNP, 100% saturating CNP;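 active = activation at 10 µM reaching about 35% in either raw or pattern-adjusted values, limit read from the data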
GalR3 antag: human GalR3 antagonism. O60755. 360,000 compounds, 0.44% hits. HEK293 GalR3-CNG cAMP membrane potential fluorescence; galR3 body fused to GalR1 C-terminus. inhibition, % at 3 µM;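 active = inhibition above the screen-wide average plus 3 SD, cut at about 13% in these data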;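 also: forskolin and galanin both at EC90 stimulate the cells; cAMP rise reported by CNG channel membrane potential dye signal; 0% = forskolin plus galanin with DMSO and 100% = forskolin alone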
Target sequence (O60755 1-299 limits assumed): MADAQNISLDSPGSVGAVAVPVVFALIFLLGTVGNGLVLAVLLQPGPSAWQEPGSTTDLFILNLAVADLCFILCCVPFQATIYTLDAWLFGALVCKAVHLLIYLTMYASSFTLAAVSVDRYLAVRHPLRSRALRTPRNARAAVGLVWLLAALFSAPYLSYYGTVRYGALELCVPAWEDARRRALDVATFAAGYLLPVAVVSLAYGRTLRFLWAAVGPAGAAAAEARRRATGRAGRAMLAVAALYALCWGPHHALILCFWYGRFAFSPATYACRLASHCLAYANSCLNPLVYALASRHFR
Arrestin-AP2 inh: inhibitors of human beta-arrestin and AP2 interaction | FITC-arrestin peptide / GST-AP2 beads, flow cytometry; AP2 beta2 appendage carries R879A mutation | AID 504490 | inhibition, % at 10 µM | 340,000 compounds, 0.31% hits;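 active = inhibition above a set limit, near 3 SD of compounds lacking own fluorescence, cut at about 54% in these data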;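 also: plate controls were DMSO wells for no effect and 5 µM unlabelled arrestin peptide for full effect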
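test system = AP2 appendage R879A on GSH beads | buffer or medium = PBS plus Tween 20 (0.05%) and BSA (0.1%) | incubation = 12 min plus 1 h, RT | detection = bead flow cytometry, FITC channel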
GalR3 conf: confirmation of human galanin receptor 3 antagonists; 1,600 compounds, 59% hits; inhibition, % at 3 µM; HEK293 GalR3 CNG cAMP biosensor, membrane potential fluorescence; galR3 fused to GalR1 carboxy tail; challenged with forskolin and galanin at EC90; shares compounds with GalR3 antag;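 active = inhibition above the primary screen's cutoff, the mean inhibition of all screened compounds plus 3 SD, cut at about 13% in these data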;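 also: 0% = forskolin plus galanin and 100% = forskolin alone with DMSO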
HEK-CNG parental: acts as nonspecific agonist in parental HEK-CNG cells. shares compounds with GalR3 antag. HEK293-CNG parental cells, cAMP membrane potential fluorescence; normalised: DMSO wells 0%, forskolin wells 100%. 1,600 compounds, 10% hits. activation, % at 3 µM. AID 652268; in the data active = activation above about 1.3%
Numbers without * were called inactive; x = not tested or not shown. Hits are enriched below; roughly 0.94% of the tested compounds scored in any of these assays.

SMILES	NPR1 activator	GC-B act	GalR3 antag	Arrestin-AP2 inh	GalR3 conf	HEK-CNG parental
COc1cc2c(cc1NC(=S)Nc1cccc3ccccc13)oc1ccccc12	-2.3	-3.8	-1.6	5.4	x	x
C/C(=C/C(=O)Nc1cccc(F)c1)N1CCCC1	-3.3	-0.1	17.5*	2.8	-0.1	0.0
COc1ccccc1-c1nnc2n1N=C(c1ccc3c(c1)OCO3)CS2	2.9	-6.0	x	x	x	x
O=C(Nc1ccc(Nc2cccnc2)cc1)c1c[nH]c2ccccc12	26.4	16.5	3.6	x	x	x
Clc1ccc(OCCN2CCN(c3ncnc4sccc34)CC2)cc1	-1.2	0.9	93.0*	-9.2	107.0*	-0.2
CCCCCCCCN1C(=O)[C@@H](CC(=O)NCc2cccc(C(F)(F)F)c2)C[C@@]2(C(=O)OC)C1=C[C@H](C1CCCC1)O[C@@H]2C	2.4	5.7	-3.9	x	x	x
Cc1ccccc1OCCCCn1cnc2ccccc21	0.7	-0.5	76.7*	0.6	18.9*	-0.8
CC(C)CC(c1nnnn1C(C)C)N1CCN(c2ccccc2)CC1 (centres undefined)	-0.4	4.3	x	-5.2	-5.3	6.9*
CCOc1ccc(-n2c(SCc3ccc([N+](=O)[O-])cc3)nnc2-c2ccccc2)cc1	-8.9	-13.7	69.6*	1.6	72.0*	1.3*
Cc1cccc(NS(=O)(=O)c2cccc3nsnc23)c1	-6.3	0.7	-1.4	-1.6	x	x
CCOC(=O)[C@@]12CCC3=C1N(CCC3)C(=O)[C@H](CC(=O)NCC13CC4CC(CC(C4)C1)C3)C2	-0.5	3.5	x	x	x	x
O=C(CCc1c[nH]c2ccccc12)Nc1ccc(Oc2cccnc2)cc1	-4.2	-7.8	-7.0	x	x	x
CN(C)C(=O)COc1ccc2c(-c3ccccc3)cc(=O)oc2c1	-0.2	-0.4	-9.7	-7.5	x	x
O=C(Nc1nc2cc3c(cc2s1)OCO3)c1cccc(N2C(=O)CCC2=O)c1	39.8	3.4	3.7	31.3	x	x
COc1ccc(CN(C)CC(=O)Nc2ccccc2C(F)(F)F)c(OC)c1	-0.1	3.4	-4.3	-17.8	x	x
COc1ccc(-n2c(SCc3ccc([N+](=O)[O-])cc3)nnc2-c2ccccc2)cc1	-28.0	-23.7	57.2*	-4.2	63.5*	0.3
COC(=O)CCN1CCSCCS1(=O)=O	-0.5	2.5	-3.8	x	x	x
CC(=O)c1ccc(S(=O)(=O)N2CCN(C(C)=O)CC2)cc1	4.4	6.6	16.4*	13.9	1.0	-0.1
CCOc1ccccc1OCC(=O)N/N=C(\C)Cc1ccc(OC)cc1	-1.0	-2.9	22.4*	-4.5	-1.6	1.0
CC(C)c1ccc(CN2CCN(C(=O)CSc3nnnn3C3CC3)CC2)cc1	-0.3	0.1	96.7*	10.2	106.5*	-0.3
COCCn1c(C)cc(C(=O)COc2nc3ccccc3nc2C)c1C	2.1	2.7	98.5*	30.6	84.9*	-0.2
Nc1cc(=O)[nH]c(=O)n1-c1cccc(F)c1	1.1	-2.4	26.5*	-3.9	5.6	0.1
C[C@H](O)[C@@H]1CN2CCc3c([nH]c4c(-c5ccccc5)cccc34)[C@@H]2C[C@@H]1N(C)C(=O)NC1CCCCC1	-5.5	3.7	-3.2	x	x	x
COc1ccc(-c2cn(-c3ccc(C)c(Cl)c3)c(=S)[nH]2)cc1OC	12.4	0.9	40.8*	25.3	102.1*	-1.8
COC(=O)C1=C(C)N(Cc2ccc(C(F)(F)F)cc2)C(=NCC2CC2)NC1c1ccccc1C(F)(F)F (centres undefined)	-16.3	-11.4	-7.0	x	x	x
COc1ccc(CC2(CO)CCN(Cc3cccnc3)CC2)cc1	1.3	2.1	-1.5	8.2	x	x
COc1ccc(CNC(=O)[C@@H](C)NC(=O)[C@@H]2Cc3ccccc3CN2)cc1	2.2	-0.1	19.5*	15.4	-2.1	0.3
